Assay outcomes (PubChem)
Shown are actives, neighbours in structure and some others; about 2.3% of the full set was active somewhere.
FLuc inhib CS = inhibits firefly luciferase, flagging false hits in luciferase inhibition screens; P08659; ATPLite firefly luciferase biochemical luminescence, 10 min; inhibition, % at 10 µM; 200,000 compounds, 1.5% hits;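 active means inhibition above about 50% when tested at 10 µM, limit read from the data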
Target sequence (P08659 whole entry, looked up): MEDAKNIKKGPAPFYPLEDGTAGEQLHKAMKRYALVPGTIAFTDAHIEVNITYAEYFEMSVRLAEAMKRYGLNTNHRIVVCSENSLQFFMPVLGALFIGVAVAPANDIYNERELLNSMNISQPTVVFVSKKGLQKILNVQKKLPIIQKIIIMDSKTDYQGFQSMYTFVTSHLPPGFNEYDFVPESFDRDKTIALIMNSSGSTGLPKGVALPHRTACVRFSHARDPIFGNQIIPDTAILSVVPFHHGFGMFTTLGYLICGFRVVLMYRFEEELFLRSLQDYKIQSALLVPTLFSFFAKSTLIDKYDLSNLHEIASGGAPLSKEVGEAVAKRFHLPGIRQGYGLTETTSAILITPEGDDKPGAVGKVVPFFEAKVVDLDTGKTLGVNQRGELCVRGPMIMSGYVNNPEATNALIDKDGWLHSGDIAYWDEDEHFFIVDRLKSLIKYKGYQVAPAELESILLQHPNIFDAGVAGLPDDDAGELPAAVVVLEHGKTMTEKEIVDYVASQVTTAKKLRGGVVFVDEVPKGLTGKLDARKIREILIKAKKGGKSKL
Diaphorase act = diaphorase activation or chemical reduction counter-screen. activation factor at 20 µM. 190,000 compounds, 0.005% hits. Diaphorase/resazurin coupled assay, resorufin fluorescence, 16 min; hits give high values; 1 = vehicle wells, 0 = NADH-free wells;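 active means diaphorase activity raised at least twofold by the compound at 20 µM; inactive means activation factor below 2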
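Assay system: Purified diaphorase enzyme from Clostridium kluyveri | Amount: Enzyme 0.07 U/mL final | Dosing: Compound 20 µM once, DMSO 1% | Timing: 16 min reaction at room temperature | Detection: Fluorescence, excitation 544 nm and emission 590 nm | Evaluation: Higher resorufin formation from activation or reduction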
Diaph inh CS = inhibits diaphorase or chemically oxidizes, flagging diaphorase assay artifacts; diaphorase resazurin-to-resorufin fluorescence, NADH, 16 min; bacterial (C. kluyveri) enzyme, not human; inhibition, % at 20 µM; 190,000 compounds, 0.69% hits; AID 1217;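 active means primary screen inhibition at 20 µM above a set limit, cut at about 50% in these data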;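 further: plate controls were DMSO with full reaction for no effect and wells lacking NADH for full effect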
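Assay system: diaphorase enzyme from Clostridium kluyveri; Input: enzyme working solution with 0.14 U/mL diaphorase; Timing: 16 min at room temperature; Technique: resorufin fluorescence, excitation 544 nm, emission 590 nm; Benchmarks: positive control minus NADH, DMSO neutral control.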
FLuc stim CS = firefly luciferase counter-screen for stimulation assays. P08659. ATPlite luciferase biochemical, luminescence, 10 min; 0 = ATP-free wells, 1 = DMSO control. activation factor at 10 µM. 200,000 tested, under 10 active. AID 1027;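 active means luciferase activation factor, scaled between plate controls, of at least 2 with compound at 10 µM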
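System: Luciferase/luciferin detection reagent, cell-free biochemical luciferase assay | Medium: PBS buffer for ATP | Dosing: Test compounds dosed from 2 mM stocks in 100% DMSO | Timing: 10 min at ambient temperature | Signal: Luminescence measurement of luciferase light output | Evaluation: Luciferase activation, seen as luminescence increase over controls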
G6PDH counter = L. mesenteroides G6PDH inhibition counter-screen. Purified L. mesenteroides G6PDH, diaphorase/resazurin coupled fluorescence, 45 min. inhibition, % at 5 µM. 200,000 compounds, 0.12% hits. AID 1020; in the data active means inhibition above about 50%
Starred values were filed as active, the others as inactive; nt = not tested or not shown.

SMILES | FLuc inhib CS | Diaphorase act | Diaph inh CS | FLuc stim CS | G6PDH counter
COc1ccccc1-c1nnc(Nc2nc3c(OC)cccc3s2)o1 | 12 | 0.9 | 14 | 0.9 | 4
CN1CCc2cc3c(c4c2[C@H]1[C@H](O)c1ccccc1-4)OCO3 | 0 | 0.5 | 50 | 1 | 58*
Cc1cc(-c2ccco2)c(C#N)c2nc3ccccc3n12 | 11 | 0.3 | 72* | 0.9 | 20
Cc1c(Cl)ccc2c(C(=O)NC(C)c3ccncc3)cc(-c3ccncc3)nc12 (configuration not stated) | -2 | 1 | -1 | 1 | 14
Clc1ccc2nc3c4ccccc4cnn3c2c1 | 63* | 1.1 | -9 | 0.4 | 13
Cc1ccc(N/N=C(\C#N)C(=N)N2CCCCCC2)cc1 | 51* | 1 | -3 | 0.5 | -4
CCc1ccc(NC(=O)CSc2nc3ccccc3c(=O)n2CCCN2CCC(C)CC2)cc1 | -6 | 1.1 | -11 | 1.1 | 7
Nc1cc(OCC(F)(F)F)cc([N+](=O)[O-])c1 | -7 | 0.9 | 5 | 1.1 | 0
CNC(=O)COC(=O)c1ccc(-c2nc3ccccc3s2)s1 | 81* | 0.9 | 11 | 0.2 | 6
COc1cc(NC(=S)N2CCC(C(N)=O)CC2)c(OC)cc1Cl | -9 | 0.5 | 55* | 1.1 | -2
Cc1cc(C)c(C)c(S(=O)(=O)N[C@@H](C)C(=O)OCC(N)=O)c1C | -3 | 0.9 | 13 | 1 | 2
O=C(c1cc(-c2ccc3c(c2)OCO3)on1)N1CCOCC1 | 70* | 0.8 | 18 | 0.3 | 2
CCN(CC)c1ccc(/C=C/c2nc3ccccc3s2)cc1 | 64* | 0.9 | 11 | 0.4 | 3
COCCN=c1scc(-c2cccs2)n1/N=C/c1ccc(O)c(O)c1O | 12 | 0.3 | 69* | 0.9 | -7
Cc1cc(C)c(C)c(N=Nc2nc3ccccc3n2C)c1C | 14 | 0.9 | 14 | 0.9 | -22
O=C(N/N=C/c1ccccc1)c1n[nH]c2c1CCCC2 | 75* | 0.9 | 11 | 0.3 | 9
COC(=O)c1ccc(/C=N/Nc2nc3ccccc3[nH]2)cc1 | 44 | 1.1 | -7 | 0.6 | 3
CCCC(=O)Nc1ccc(C(=O)n2nnc3ccccc32)cc1 | -2 | 0.9 | 9 | 1 | -7
COc1ccc(C(NC(C)=O)c2cc(Cl)c3cccnc3c2O)cc1OC (configuration not stated) | -3 | 0.3 | 66* | 1 | 10
Clc1ccc(-n2ncc3c(N4CCCC4)ncnc32)cc1 | 75* | 0.9 | 6 | 0.3 | 0
CCCCn1c(N)c(C(=S)NC(=O)CC(C)C)c(=O)n(C)c1=O | -10 | 0.4 | 59* | 1.1 | -8
Cn1c(O)c(N=NC(=O)c2ccccc2O)c2ccccc21 | 82* | 0.9 | 13 | 0.2 | 8
COC(=O)c1ccccc1N1CCS(=O)(=O)CC1 | -8 | 1 | -3 | 1.1 | 5
CCOCCc1c(O)nc(SCCOc2ccc(C)c(C)c2)[nH]c1=O | -5 | 0.8 | 19 | 1.1 | 4
C=CCn1c(=O)c2ccc(C(=O)NCc3ccccc3)cc2n(Cc2ccc(C)cc2)c1=O | -8 | 1.2 | -18 | 1.1 | 15
SMILES | FLuc inhib CS | Diaphorase act | Diaph inh CS | FLuc stim CS | G6PDH counter
CCOC(=O)C1(CC2CCCCO2)CCN(C(=O)NCc2ccccc2)CC1 (configuration not stated) | -6 | 0.9 | 6 | 1.1 | 8
CCCCc1ccc(-c2ccc(Br)cc2)nc1 | 44 | 0.9 | 11 | 0.6 | 3
COC(=O)c1ccc2nc(-c3ccc(S(C)(=O)=O)cc3)cn2c1 | 10 | 1 | -2 | 0.9 | 2
Cc1ccc(NC(=O)Cc2cc(C(=O)O)c3ccccc3n2)c(C)c1 | 21 | 1 | 2 | 0.8 | 20
O=C(N/N=C/c1ccc(-c2ccccc2[N+](=O)[O-])o1)c1cccnc1 | -7 | 0.4 | 59* | 1.1 | -25
COc1ccc(-c2cc(=O)c3cc(OC)ccc3[nH]2)cc1 | 87* | 1 | 2 | 0.1 | 5
C(=N\Nc1nc2ccccc2[nH]1)/c1ccc2c(c1)OCO2 | 55* | 1.1 | -9 | 0.5 | -7
CN1CCc2cccc3c2[C@H]1Cc1ccc(O)c(O)c1-3 | -1 | 0.2 | 78* | 1 | 44
CCC/C=N/NC(=O)c1cc(-c2ccccc2)nc2ccccc12 | 4 | 0.9 | 14 | 1 | 6
COc1ccc2oc(=Nc3ccccc3)c(-c3nc4ccccc4[nH]3)cc2c1 | 61* | 0.9 | 8 | 0.4 | -7
Cc1cccc(N2CCN(Cc3nc(-c4cccc(Oc5ccccc5)c4)oc3C)CC2)n1 | -5 | nt | nt | 1.1 | 8
CC(=O)NC12CC3CC(C1)CC(C(=O)OCC(=O)NC(=O)c1cccn1C)(C3)C2 | -8 | 0.8 | 18 | 1.1 | 0
N#CC1=C(N)Oc2n[nH]c(-c3cccs3)c2C1c1ccsc1 (configuration not stated) | -6 | 0.4 | 60* | 1.1 | 5
CC(C)C(=O)Nc1cccc(-c2nc3ccccc3c(=O)o2)c1 | 6 | 0.8 | 17 | 0.9 | 19
O=C(Nc1ccccc1Cl)c1ccccc1Cc1ccccc1 | -9 | 0.8 | 15 | 1.1 | 16
O=C1C(Nc2ccccc2)=C(N2CCCCC2)C(=O)c2ccccc21 | -7 | 0.8 | 23 | 1.1 | 57*
COc1cc(/C=N/Nc2nc3ccccc3[nH]2)cc(OC)c1O | 61* | 0.8 | 21 | 0.4 | -10
Cc1ccc(C(=O)O/N=C(\N)c2nonc2N)cc1 | 84* | 0.9 | 7 | 0.2 | -10
Nc1ccc2c(c1)OC1(CCCC1)O2 | -1 | 0.5 | 52* | 1 | 12
CCOc1ccc(C(=O)Nc2cc(C)on2)cc1 | 74* | 1.1 | -6 | 0.3 | 5
CC(C)c1nc2c(c(=O)c3ccccc3n2C)c(=O)n1-c1ccc(F)cc1 | 3 | 0.8 | 22 | 1 | 0
Cc1ccc(/C=C/C(=O)N2CCc3ccccc3C2)cc1 | 51* | 0.8 | 19 | 0.5 | 4
Cc1cc(C)cc(Oc2ccccc2CO)c1 | -7 | 0.7 | 27 | 1.1 | 13
CC(C)Oc1cccc(C(=O)Nc2ccc(CN3CCOCC3)cc2)c1 | 7 | 0.9 | 8 | 0.9 | -13
CCN1CCN(CC(=O)N/N=C/c2ccc(F)cc2F)CC1 | -5 | 0.8 | 17 | 1.1 | -2
SMILES | FLuc inhib CS | Diaphorase act | Diaph inh CS | FLuc stim CS | G6PDH counter
CCOC(=O)c1sc(=NC(=O)c2cccc(OC)c2)n(C)c1C | 14 | 1.1 | -11 | 0.9 | 3
CN(c1cccc(NC(=O)c2ccc(C(C)(C)C)cc2)c1)S(C)(=O)=O | 80* | 1 | 0 | 0.2 | 15
Cc1ccc(C(=O)/C=C/C(=O)c2ccc(C)cc2)cc1 | 2 | 1 | 1 | 1 | 3
Oc1[nH]c2ccccc2c1C=Nc1ccc2c(c1)OCCO2 | 76* | 0.6 | 42 | 0.2 | -2
Cc1nc2ccc(-c3nc4ccc(N)cc4[nH]3)cc2[nH]1 | 78* | 1.1 | -9 | 0.2 | 1
COc1ccc2c(COC(=O)CCS(=O)(=O)c3ccccc3)cc(=O)oc2c1 | -4 | 0.8 | 19 | 1 | 5
